The record followed here is ChEMBL document CHEMBL1123735 (J Med Chem, 1987).

The species entered for test [1] is Rattus norvegicus. Put plainly: Inhibition of carbachol-induced release of alpha-amylase from pancreatic acini from rat was determined. As to conditions: read-out: I50. The class given is functional. The procedure, abridged: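 Dispersed acini from male Sprague–Dawley rat pancreas (collagenase 0.8 mg/mL, three incubations), in DMEM with 0.2% albumin, 0.01% trypsin inhibitor, 0.09% theophylline under O2; viability >99%. Incubated with graded antagonist plus 10⁻⁵ M carbachol; secreted α-amylase by Phadebas assay; I50 by curve fitting.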

The species named for the next test is Cavia porcellus. Put plainly: Antimuscarinic activity was assayed for its ability to block the acetyl-choline induced contraction of the guinea pig ileum. The test is classed as functional.
For test [2], the target named is Muscarinic acetylcholine receptor. Description: Inhibit the binding of [N-mnethyl-3H]-scopolamine [3H]-NMS) to Muscarinic acetylcholine receptor of human IRM-30 neuroblastoma cells.
Test [3] is filed under the species Rattus norvegicus. Put plainly: Compound was tested for decrease in rate of lever pressing by rat. The class given is functional. The procedure, abridged:
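Male Sprague–Dawley rats (350 g) lever-pressing for food on a 10-response schedule; sessions 30 min or 50 food presentations. Drug given intraperitoneally 30 min before session; saline controls. Mean ± SEM of single or duplicate determinations in four to six rats; I50 in mol/kg for rate decrease.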

`CCN(CC)CCOC(=O)C(c1ccccc1)c1ccccc1` [ADIPHENINE]: in the test listed under Rattus norvegicus [1], the IC50 was 350 nM. For the same molecule, the values for the Kb in the test listed under Cavia porcellus and in the test filed under Cavia porcellus (read-out: pA2 (converted)) were 92 nM and 79.4 nM, respectively.
In general, Ki refers to the dissociation constant of the complex between target and ligand, obtained from inhibition or displacement. High values mean lower affinity, low ones higher affinity. Take `CCN(CC)CCOC(=O)C(C)(c1ccccc1)c1ccccc1` [APROFENE]: the Ki in test [2] came out at 23 nM. Further, the IC50 in the test filed under Rattus norvegicus [1] turned out to be 11 nM. In addition, the Kb is 3.1 nM in the test listed under Cavia porcellus and 3.16 nM in the test listed under Cavia porcellus (read-out: pA2 (converted)).
`CN1[C@@H]2CC[C@H]1C[C@@H](OC(=O)C(CO)c1ccccc1)C2` (stereo partly drawn) [ATROPINE]: in the test filed under Rattus norvegicus [1], the IC50 was 51 nM. Moreover, the Kb in the test listed under Cavia porcellus and in the test filed under Cavia porcellus (read-out: pA2 (converted)) was 2 nM each time. The molecule also yielded an I50 in the test filed under Rattus norvegicus [3] of 2.3e-05 M/kg.
`CN1CC2CC(OC(=O)C(C)(c3ccccc3)c3ccccc3)CC1C2` (stereo not drawn) [AZAPROPHEN] had a Ki in test [2] of 0.27 nM. The IC50 in the test listed under Rattus norvegicus [1] is 0.068 nM. This molecule gave an I50 in the test filed under Rattus norvegicus [3] of 1.9e-05 M/kg.
Turning to `CCN(CC)CCOC(=O)C(O)(c1ccccc1)c1ccccc1` [BENACTYZINE], the IC50 in the test filed under Rattus norvegicus [1] was 30 nM.
As for `CN1CCN(CC(=O)N2c3ccccc3C(=O)Nc3cccnc32)CC1` [PIRENZEPINE], the IC50 in the test filed under Rattus norvegicus [1] is 2800 nM. Besides, the Kb in the test filed under Cavia porcellus is 50000 nM; in the test filed under Cavia porcellus (read-out: pA2 (converted)), 50100 nM.
